Results taken from ChEMBL document CHEMBL1770075, “Thermal solvent-free synthesis of novel pyrazolyl chalcones and pyrazolines as potential antimicrobial agents” (2011).
Converted amounts (≈) assume the structure as drawn.

Assays:
Pseudomonas aeruginosa [1] = assay: microbe, parasite or virus in culture; settings: ATCC 27853, 24 h, read-out: DIZ
Staphylococcus aureus [2] = assay: Antibacterial activity against methicillin-resistant Staphylococcus aureus at 30 ug after 24 hrs by Halo zone test; settings: read-out: DIZ
Staphylococcus aureus [3] = assay: Bactericidal activity against methicillin-resistant Staphylococcus aureus after 18 to 24 hrs by colony counting method; format: functional
Outline: (§1)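 Colonies were counted after 18–24 h at 35 °C. MBC is the lowest concentration that kills 99.9% of the inoculum.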

Escherichia coli [4] = assay: Bactericidal activity against Escherichia coli ATCC 25922 after 18 to 24 hrs by colony counting method; format: functional
Outline: as §1

Pseudomonas aeruginosa [5] = assay: Bactericidal activity against Pseudomonas aeruginosa ATCC 27853 after 18 to 24 hrs by colony counting method; format: functional
Outline: as §1

Streptococcus pyogenes [6] = assay: Antibacterial activity against clinical isolate of Streptococcus pyogenes after 24 hrs at 30 ug by Halo zone test; settings: read-out: DIZ
Klebsiella pneumoniae [7] = assay: Antibacterial activity against clinical isolate of Klebsiella pneumoniae at 30 ug after 24 hrs by Halo zone test; settings: read-out: DIZ
Escherichia coli [8] = assay: Antibacterial activity against Escherichia coli ATCC 25922 after 24 hrs by broth dilution method; format: functional; settings: ATCC 25922, 24 h
Staphylococcus aureus [9] = assay: Antibacterial activity against methicillin-resistant Staphylococcus aureus after 24 hrs by disk diffusion method; format: functional
Talaromyces marneffei [10] = assay: Antifungal activity against Penicillium marneffei after 48 hrs; format: functional
Outline: (§2)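 Broth with two-fold serial dilutions of compound was inoculated with 1.6 × 10⁴–6 × 10⁴ c.f.u/ml and incubated at 35 °C. MIC is the lowest concentration that arrests growth. For MFC, 0.1 ml was spread on agar, colonies were counted after 48 h at 35 °C, and the endpoint was the lowest concentration killing 99.9%.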

Talaromyces marneffei [11] = assay: Antifungal activity against Penicillium marneffei after 48 hrs by agar diffusion method; format: functional
Candida albicans [12] = assay: Antifungal activity against Candida albicans after 48 hrs; format: functional
Outline: as §2

[13] = system: Trichophyton mentagrophytes; assay: Antifungal activity against Trichophyton mentagrophytes after 48 hrs; format: functional
Outline: as §2

Klebsiella pneumoniae [14] = assay: Antibacterial activity against clinical isolate of Klebsiella pneumoniae after 24 hrs by broth dilution method; format: functional
Pseudomonas aeruginosa [15] = assay: Antibacterial activity against Pseudomonas aeruginosa ATCC 27853 after 24 hrs by broth dilution method; format: functional; settings: ATCC 27853, 24 h
Streptococcus pyogenes [16] = assay: Bactericidal activity against clinical isolate of Streptococcus pyogenes after 18 to 24 hrs by colony counting method; format: functional
Staphylococcus aureus [17] = assay: Antibacterial activity against methicillin-resistant Staphylococcus aureus after 24 hrs by broth dilution method; format: functional
Streptococcus pyogenes [18] = assay: Antibacterial activity against clinical isolate of Streptococcus pyogenes after 24 hrs by broth dilution method; format: functional
Candida albicans [19] = assay: Antifungal activity against Candida albicans after 48 hrs by agar diffusion method; format: functional
Klebsiella pneumoniae [20] = assay: Antibacterial activity against clinical isolate of Klebsiella pneumoniae after 24 hrs by disk diffusion method; format: functional
Streptococcus pyogenes [21] = assay: Antibacterial activity against clinical isolate of Streptococcus pyogenes after 24 hrs by disk diffusion method; format: functional
Pseudomonas aeruginosa [22] = assay: Antibacterial activity against Pseudomonas aeruginosa ATCC 27853 after 24 hrs by disk diffusion method; format: functional
Aspergillus fumigatus [23] = assay: Antifungal activity against Aspergillus fumigatus after 48 hrs by agar diffusion method; format: functional
Klebsiella pneumoniae [24] = assay: Bactericidal activity against clinical isolate of Klebsiella pneumoniae after 18 to 24 hrs by colony counting method; format: functional
[25] = system: Trichophyton mentagrophytes; assay: Antifungal activity against Trichophyton mentagrophytes after 48 hrs by agar diffusion method; format: functional
Aspergillus fumigatus [26] = assay: Antifungal activity against Aspergillus fumigatus after 48 hrs; format: functional
Outline: as §2

Escherichia coli [27] = assay: Antibacterial activity against Escherichia coli ATCC 25922 after 24 hrs by disk diffusion method; format: functional
Talaromyces marneffei [28] = assay: Antifungal activity against Penicillium marneffei after 48 hrs by Halo zone test; format: functional
Aspergillus fumigatus [29] = assay: Antifungal activity against Aspergillus fumigatus after 48 hrs by Halo zone test; format: functional
[30] = system: Trichophyton mentagrophytes; assay: Antifungal activity against Trichophyton mentagrophytes after 48 hrs by Halo zone test; format: functional
Candida albicans [31] = assay: Antifungal activity against Candida albicans after 48 hrs by Halo zone test; format: functional

Row | SMILES | MBC (Staphylococcus aureus [3]) [µg/mL] | MBC (Escherichia coli [4]) [µg/mL] | MBC (Pseudomonas aeruginosa [5]) [µg/mL] | MIC (Escherichia coli [8]) [µg/mL] | diameter of the inhibition zone (DIZ) (Staphylococcus aureus [9]) [mm] | MFC (Talaromyces marneffei [10]) [µg/mL] | MIC (Talaromyces marneffei [10]) [µg/mL] | diameter of the inhibition zone (DIZ) (Talaromyces marneffei [11]) [mm] | MFC (Candida albicans [12]) [µg/mL] | MIC (Candida albicans [12]) [µg/mL] | MFC [13] [µg/mL] | MIC [13] [µg/mL] | MIC (Klebsiella pneumoniae [14]) [µg/mL] | MIC (Pseudomonas aeruginosa [15]) [µg/mL] | MBC (Streptococcus pyogenes [16]) [µg/mL] | MIC (Staphylococcus aureus [17]) [µg/mL] | MIC (Streptococcus pyogenes [18]) [µg/mL] | diameter of the inhibition zone (DIZ) (Candida albicans [19]) [mm] | MFC (Aspergillus fumigatus [26]) [µg/mL] | MIC (Aspergillus fumigatus [26]) [µg/mL] | further results
1 | O=C(O)c1cn(C2CC2)c2cc(N3CCNCC3)c(F)cc2c1=O [CIPROFLOXACIN] | 50 (≈ 151 µM) | 50 (≈ 151 µM) | 25 (≈ 75.4 µM) | – | – | – | – | – | – | – | – | – | – | – | – | – | – | – | – | – | zone of inhibition at 30 µg/disc (Pseudomonas aeruginosa [1]): 32 mm; zone of inhibition at 30 µg/disc (Staphylococcus aureus [2]): 25 mm; zone of inhibition at 30 µg/disc (Streptococcus pyogenes [6]): 24 mm; zone of inhibition at 30 µg/disc (Klebsiella pneumoniae [7]): 18 mm
2 | Cc1nn(-c2ccccc2)c(Cl)c1/C=C/C(=O)C1C(=O)NC(=S)NC1=O | 50 (≈ 129 µM) | 100 (≈ 257 µM) | 100 (≈ 257 µM) | 50 (≈ 129 µM) | 17.1 | 100 (≈ 257 µM) | 25 (≈ 64.3 µM) | 14.1 | 50 (≈ 129 µM) | 25 (≈ 64.3 µM) | 50 (≈ 129 µM) | 25 (≈ 64.3 µM) | 25 (≈ 64.3 µM) | 25 (≈ 64.3 µM) | 100 (≈ 257 µM) | 25 (≈ 64.3 µM) | 25 (≈ 64.3 µM) | 20.4 | 50 (≈ 129 µM) | 25 (≈ 64.3 µM) | diameter of the inhibition zone (DIZ) (Klebsiella pneumoniae [20]): 15.4 mm; diameter of the inhibition zone (DIZ) (Streptococcus pyogenes [21]): 18.4 mm; diameter of the inhibition zone (DIZ) (Pseudomonas aeruginosa [22]): 22.1 mm; diameter of the inhibition zone (DIZ) (Aspergillus fumigatus [23]): 17.9 mm; MBC (Klebsiella pneumoniae [24]): 50 µg/mL (≈ 129 µM); diameter of the inhibition zone (DIZ) [25]: 17.1 mm; diameter of the inhibition zone (DIZ) (Escherichia coli [27]): 20.7 mm
3 | OC(Cn1cncn1)(Cn1cncn1)c1ccc(F)cc1F [FLUCONAZOLE] | – | – | – | – | – | 12.5 (≈ 40.8 µM) | 6.5 (≈ 21.2 µM) | – | 12.5 (≈ 40.8 µM) | 6.25 (≈ 20.4 µM) | 12.5 (≈ 40.8 µM) | 6.25 (≈ 20.4 µM) | – | – | – | – | – | – | 12.5 (≈ 40.8 µM) | 6.5 (≈ 21.2 µM) | diameter of the inhibition zone (DIZ) (Talaromyces marneffei [28]): 18 mm; diameter of the inhibition zone (DIZ) (Aspergillus fumigatus [29]): 20 mm; diameter of the inhibition zone (DIZ) [30]: 19 mm; diameter of the inhibition zone (DIZ) (Candida albicans [31]): 20 mm
4 | Cc1nn(-c2ccccc2)c(Cl)c1C1CC(C2C(=O)NC(=O)NC2=O)=NN1 (stereo not given) | > 100 | > 100 | 100 (≈ 259 µM) | 50 (≈ 129 µM) | 15.3 | 100 (≈ 259 µM) | 50 (≈ 129 µM) | 13.1 | 100 (≈ 259 µM) | 50 (≈ 129 µM) | 100 (≈ 259 µM) | 50 (≈ 129 µM) | 50 (≈ 129 µM) | 50 (≈ 129 µM) | 100 (≈ 259 µM) | 100 (≈ 259 µM) | 50 (≈ 129 µM) | 20.4 | 100 (≈ 259 µM) | 50 (≈ 129 µM) | diameter of the inhibition zone (DIZ) (Klebsiella pneumoniae [20]): 14.7 mm; diameter of the inhibition zone (DIZ) (Streptococcus pyogenes [21]): 16.8 mm; diameter of the inhibition zone (DIZ) (Pseudomonas aeruginosa [22]): 20.1 mm; diameter of the inhibition zone (DIZ) (Aspergillus fumigatus [23]): 16.8 mm; MBC (Klebsiella pneumoniae [24]): > 100 µg/mL; diameter of the inhibition zone (DIZ) [25]: 16 mm; diameter of the inhibition zone (DIZ) (Escherichia coli [27]): 19.2 mm
5 | Cc1nn(-c2ccccc2)c(Cl)c1/C=C/C(=O)C1C(=O)N(C)C(=O)N(C)C1=O | 50 (≈ 125 µM) | 50 (≈ 125 µM) | 100 (≈ 249 µM) | 25 (≈ 62.4 µM) | 17.3 | 50 (≈ 125 µM) | 25 (≈ 62.4 µM) | 14.8 | 50 (≈ 125 µM) | 25 (≈ 62.4 µM) | 50 (≈ 125 µM) | 25 (≈ 62.4 µM) | 50 (≈ 125 µM) | 25 (≈ 62.4 µM) | 50 (≈ 125 µM) | 25 (≈ 62.4 µM) | 25 (≈ 62.4 µM) | 21.3 | 50 (≈ 125 µM) | 25 (≈ 62.4 µM) | diameter of the inhibition zone (DIZ) (Klebsiella pneumoniae [20]): 16.1 mm; diameter of the inhibition zone (DIZ) (Streptococcus pyogenes [21]): 20.1 mm; diameter of the inhibition zone (DIZ) (Pseudomonas aeruginosa [22]): 25.2 mm; diameter of the inhibition zone (DIZ) (Aspergillus fumigatus [23]): 18.6 mm; MBC (Klebsiella pneumoniae [24]): 100 µg/mL (≈ 249 µM); diameter of the inhibition zone (DIZ) [25]: 17.2 mm; diameter of the inhibition zone (DIZ) (Escherichia coli [27]): 22.2 mm
